Data on one molecule can be found in ChEMBL document CHEMBL1773023, “Potent and selective phosphopeptide mimetic prodrugs targeted to the Src homology 2 (SH2) domain of signal transducer and activator of transcription 3” (J Med Chem, 2011).

In one test the test system is NCI-H520. The test is described as follows: Cytotoxicity against human NCI-H520 cells assessed as cell growth inhibition at 5 to 10 uM after 72 hrs by MTT assay. In kind it is functional. In short, it runs like this: (§1)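 Cell lines with constitutive Stat3 phosphorylation (melanoma, NSCLC) exposed to prodrug at 5–10 μM. Percent growth inhibition recorded.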
On the technique in general: Tetrazolium assays rely on reduction of a dye to a coloured formazan, in cell work by metabolically active cells.

Test [1] addresses T1, Signal transducer and activator of transcription 3 (Homo sapiens, UniProt P40763). The test is described as follows: Inhibition of SH2 domain of Stat3 constitutive phosphorylation at Tyr705 in human MDA-MB-468 cells at 0.1 uM after 2 hrs by Western blotting. In kind it is cell-based. Summed up:
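MDA-MB-468 cells (4×10^5/well, DMEM 10% FCS, overnight) given prodrug from freshly made 10 mM DMSO stock for 2 h. Lysates in Hepes pH 7.4 Triton buffer with phosphatase/protease inhibitors; 12 μg protein on 8% SDS-PAGE, PVDF, probed for pStat3 Y705 by ECL, then stripped and reprobed for total Stat3.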

A short description of test [2]: Cytotoxicity against human NCI-H528 cells assessed as cell growth inhibition at 5 to 10 uM after 72 hrs by MTT assay. In kind it is functional. Summed up: as §1
Test [3] has as its target T1, Signal transducer and activator of transcription 3. The test can be described thus: Inhibition of constitutive SH2 domain of Stat3 phosphorylation at Tyr705 in human SKOV3-ip cells at 1 uM measured after 2 hrs by Western blotting. On the technique in general: A western blot detects proteins with antibodies after separation by electrophoresis.
A further test concerns A-375. The test can be described thus: Cytotoxicity against human A375 cells assessed as cell growth inhibition at 5 to 10 uM after 72 hrs by MTT assay. The format is functional. In short, it runs like this: as §1
A further test relates to MCF7. The test is described as follows: Cytotoxicity against human MCF7 cells after 72 hrs by SRB assay. In kind it is functional, cell-based. Conditions: MCF7, 72 h. Summed up:
(§2)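 Cancer cell lines (MCF-7, SKOV3-ip, HCC-827) dosed daily with prodrug for three days; viability by SRB assay.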

Test [4] concerns the target T1, Signal transducer and activator of transcription 3. The test can be described thus: Inhibition of SH2 domain of Stat3 in human MDA-MB-468 cells assessed as reduction of phosphorylated Stat3 level in cell nucleus at 5 uM after 2 hrs by fluorescence immunohistochemical analysis. In kind it is cell-based. Summed up: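 MDA-MB-468 cells on slides treated with 5 μM prodrug or DMSO for 2 h, fixed in 4% paraformaldehyde, permeabilized with 0.5% Triton X-100, blocked in 3% BSA, stained with anti-pTyr705 Stat3 and Alexa Fluor 594 secondary; confocal imaging at fixed microscope settings.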

Test [5] has the same target. The test is described as follows: Inhibition of SH2 domain of Stat3 phosphorylation at Tyr705 in human SKOV3-ip cells up to 10 uM by Western blotting.
Test [6] shares this target. The test is described as follows: Inhibition of SH2 domain of Stat3 phosphorylation at Tyr705 in human HCC-827 cells at 5 uM after 4 hrs by Western blotting. In kind it is cell-based. In short, it runs like this: (§3)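 HCC-827 NSCLC cells treated with 5 μM prodrug and sampled over a time course from 10 min to 24 h; pStat3 by Western blot.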
Test [7] addresses T2, Signal transducer and activator of transcription 5A (Homo sapiens) (UniProt P42229).
T2 sequence (whole entry): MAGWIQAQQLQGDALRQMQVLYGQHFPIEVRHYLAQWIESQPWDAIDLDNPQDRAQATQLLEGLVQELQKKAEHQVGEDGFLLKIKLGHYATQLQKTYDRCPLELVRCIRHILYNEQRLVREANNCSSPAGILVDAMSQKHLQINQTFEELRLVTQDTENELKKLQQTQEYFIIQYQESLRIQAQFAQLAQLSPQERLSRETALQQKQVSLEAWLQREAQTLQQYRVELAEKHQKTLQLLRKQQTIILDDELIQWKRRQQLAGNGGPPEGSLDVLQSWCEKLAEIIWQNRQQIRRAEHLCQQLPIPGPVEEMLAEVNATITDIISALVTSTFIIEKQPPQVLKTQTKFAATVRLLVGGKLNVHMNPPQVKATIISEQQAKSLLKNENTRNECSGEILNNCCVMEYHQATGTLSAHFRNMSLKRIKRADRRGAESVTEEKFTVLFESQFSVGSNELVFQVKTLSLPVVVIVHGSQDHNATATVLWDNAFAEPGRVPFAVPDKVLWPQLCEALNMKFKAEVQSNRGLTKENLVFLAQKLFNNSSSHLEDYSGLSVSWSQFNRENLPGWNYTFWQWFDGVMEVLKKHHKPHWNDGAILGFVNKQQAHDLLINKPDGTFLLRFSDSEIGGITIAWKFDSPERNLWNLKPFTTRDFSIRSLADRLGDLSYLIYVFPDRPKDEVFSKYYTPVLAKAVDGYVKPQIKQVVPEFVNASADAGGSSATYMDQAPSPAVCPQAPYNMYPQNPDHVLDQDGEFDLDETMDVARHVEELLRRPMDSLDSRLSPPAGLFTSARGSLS
The test can be described thus: Inhibition of EGF-induced SH2 domain of Stat5 phosphorylation at Tyr694 in human MDA-MB-468 cells at 5 uM treated 1.5 hrs before EGF challenge measured after 30 mins by Western blotting. The format is cell-based. In short, it runs like this:
(§4)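 MDA-MB-468 cells pretreated 1.5 h with prodrug (5 μM), then EGF 100 ng/mL for 30 min; lysates split onto three PVDF blots probed for phospho/total Stat3, pSer473/total Akt, and phospho/total Stat5.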

In test [8] the target is T1, Signal transducer and activator of transcription 3. The test can be described thus: Inhibition of SH2 domain of Stat3 constitutive phosphorylation at Tyr705 in human MDA-MB-468 cells at 5 uM after 16 hrs by Western blotting. The format is cell-based. In short, it runs like this: (§5)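 MDA-MB-468 cells given a single 5 μM prodrug dose and harvested at set times; pTyr705 and total Stat3 by Western blot of 12 μg lysate protein on 8% SDS-PAGE.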

Test [9] concerns the target RAC-alpha serine/threonine-protein kinase (Homo sapiens) (UniProt P31749). The test can be described thus: Inhibition of EGF-induced Akt phosphorylation at Ser473 in human MDA-MB-468 cells at 5 uM treated 1.5 hrs before EGF challenge measured after 30 mins by Western blotting. In kind it is cell-based. In short, it runs like this:
as §4

In a further test the test system is MeWo. The test can be described thus: Cytotoxicity against human MeWo cells assessed as cell growth inhibition at 5 to 10 uM after 72 hrs by MTT assay. In kind it is functional. In short, it runs like this:
as §1

The test system of the next test is A549. The test is described as follows: Cytotoxicity against human A549 cells assessed as cell growth inhibition at 5 to 10 uM after 72 hrs by MTT assay. The format is functional. In short, it runs like this: as §1
In test [10] the target is T1, Signal transducer and activator of transcription 3. The test can be described thus: Inhibition of SH2 domain of Stat3 constitutive phosphorylation at Tyr705 in human MDA-MB-468 cells at 5 uM after 4 hrs by Western blotting. In kind it is cell-based. In short, it runs like this:
as §5

Test [11] has the same target. The test can be described thus: Inhibition of SH2 domain of Stat3 phosphorylation at Tyr705 in human HCC-827 cells at 5 uM after 24 hrs by Western blotting. The format is cell-based. Summed up:
as §3

The nature of test [12]: Cytotoxicity against human SKOV3ip cells after 72 hrs by SRB assay. Conditions: SKOV3-ip. In kind it is functional, cell-based. In short, it runs like this:
as §2
A general note: In SRB staining, fixed cells bind dye roughly in proportion to their protein.

The IC50 is the midpoint of a concentration-inhibition curve.

Calls of active or inactive are those of the source. The rule behind the calls is not given here. Some results are limits rather than exact numbers.

T1 sequence (P40763 whole entry, the tested form may be a part): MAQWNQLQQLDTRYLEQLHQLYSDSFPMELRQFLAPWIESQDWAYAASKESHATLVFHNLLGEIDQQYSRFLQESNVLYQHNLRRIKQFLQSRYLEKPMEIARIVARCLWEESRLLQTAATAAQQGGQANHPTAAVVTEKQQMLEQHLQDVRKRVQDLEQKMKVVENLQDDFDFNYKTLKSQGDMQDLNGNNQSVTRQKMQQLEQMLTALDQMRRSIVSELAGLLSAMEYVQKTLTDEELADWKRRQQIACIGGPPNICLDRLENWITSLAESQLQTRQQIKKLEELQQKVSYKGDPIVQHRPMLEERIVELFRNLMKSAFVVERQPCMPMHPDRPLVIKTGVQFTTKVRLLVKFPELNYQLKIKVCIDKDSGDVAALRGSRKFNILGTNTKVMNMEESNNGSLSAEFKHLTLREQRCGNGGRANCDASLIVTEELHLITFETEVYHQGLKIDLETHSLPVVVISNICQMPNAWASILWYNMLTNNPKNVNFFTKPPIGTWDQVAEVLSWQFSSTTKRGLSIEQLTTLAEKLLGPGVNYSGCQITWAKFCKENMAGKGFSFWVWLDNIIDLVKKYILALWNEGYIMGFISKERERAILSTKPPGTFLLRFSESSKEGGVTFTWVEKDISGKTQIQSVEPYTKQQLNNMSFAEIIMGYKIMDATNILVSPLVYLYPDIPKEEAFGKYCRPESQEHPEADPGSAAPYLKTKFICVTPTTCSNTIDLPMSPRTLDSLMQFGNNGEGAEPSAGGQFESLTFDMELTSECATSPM
RAC-alpha serine/threonine-protein kinase (Homo sapiens), sequence (P31749 whole entry): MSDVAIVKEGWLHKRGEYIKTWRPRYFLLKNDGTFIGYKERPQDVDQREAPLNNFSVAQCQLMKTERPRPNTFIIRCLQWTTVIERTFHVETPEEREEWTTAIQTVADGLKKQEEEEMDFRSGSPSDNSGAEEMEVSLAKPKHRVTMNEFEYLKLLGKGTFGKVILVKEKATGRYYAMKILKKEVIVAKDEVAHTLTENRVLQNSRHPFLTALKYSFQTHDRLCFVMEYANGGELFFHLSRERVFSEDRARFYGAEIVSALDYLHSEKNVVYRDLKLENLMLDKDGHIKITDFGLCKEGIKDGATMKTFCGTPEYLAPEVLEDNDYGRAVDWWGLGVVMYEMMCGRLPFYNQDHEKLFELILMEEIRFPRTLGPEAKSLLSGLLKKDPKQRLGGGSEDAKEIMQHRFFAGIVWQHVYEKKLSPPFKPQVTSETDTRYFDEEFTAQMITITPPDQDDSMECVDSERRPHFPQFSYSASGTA

As to `C/C(=C\C(=O)N[C@H]1CCc2cccc3c2N(C1=O)[C@H](C(=O)N[C@H](C)CCC(N)=O)C3)c1ccc(C(F)(F)P(=O)(OCOC(=O)C(C)(C)C)OCOC(=O)C(C)(C)C)cc1`, the “growth inhibition (GI)” value (in the test with NCI-H520; in [2]; in the test with A-375; with MeWo; in the test with A549) was less than 20% throughout. Further, the inhibition entry in test [1], in [3], in [4], in [5], in test [6] and in test [10] was “Active” each time. In addition, the inhibition entry in [11] is “Active”. The IC50 (in the test with MCF7; in test [12]) was greater than 30 µM in each case. The inhibition entry in test [7], in test [8] and in test [9] was “inactive” throughout.
